Data taken from ChEMBL document CHEMBL1151195, “New isoprenylated flavones, artochamins A--E, and cytotoxic principles from Artocarpus chama” (2004).
In brackets after ≈: the same amount, converted by molar mass.

Columns and labels:
A549 = assay: Cytotoxicity against human A549 cells; format: functional; details: read-out: ED50 (the source's name)
How it was run: (§1)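 Growth inhibition in cultured human tumor cell lines. Compound stocks were made in DMSO and held at -70 °C, then diluted into culture medium to a final DMSO level of ≤1% (v/v).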

HCT-8 = assay: Cytotoxicity against human HCT8 cells; format: functional; details: read-out: ED50 (the source's name); how it was run: as §1
[1] = Cytotoxicity against human KBVIN cells; format: functional; details: read-out: ED50 (the source's name); how it was run: as §1
SK-MEL-2 = assay: Cytotoxicity against human SK-MEL-2 cells; format: functional; details: read-out: ED50 (the source's name); how it was run: as §1
KB = assay: Cytotoxicity against human KB cells; format: functional; details: read-out: ED50 (the source's name); how it was run: as §1
PC-3 = assay: Cytotoxicity against human PC3 cells; format: functional; details: read-out: ED50 (the source's name); how it was run: as §1
CAKI-1 = assay: Cytotoxicity against human Caki1 cells; format: functional; details: read-out: ED50 (the source's name); how it was run: as §1
MDA-MB-231 = assay: Cytotoxicity against human MDA-MB-231 cells; format: functional; details: read-out: ED50 (the source's name); how it was run: as §1
[2] = Cytotoxicity against human U87MG cells; format: functional, U-87MG ATCC; details: U-87 MG, read-out: ED50 (the source's name); how it was run: as §1
1A9 = assay: Cytotoxicity against human 1A9 cells; format: functional; details: read-out: ED50 (the source's name); how it was run: as §1
MCF7 = assay: Cytotoxicity against human MCF7 cells; format: functional; details: read-out: ED50 (the source's name); how it was run: as §1

SMILES | EC50 (A549) | EC50 (HCT-8) | EC50 [1] | EC50 (SK-MEL-2) | EC50 (KB) | EC50 (PC-3) | EC50 (CAKI-1) | EC50 (MDA-MB-231) | EC50 [2] | EC50 (1A9) | EC50 (MCF7)
COc1cc2oc(-c3ccc(O)cc3O)c(CC=C(C)C)c(=O)c2c(O)c1/C=C/C(C)C [ARTOCARPIN] | 3.3 µg/mL (≈ 7.56 µM) | 3.8 µg/mL (≈ 8.71 µM) | 3.6 µg/mL (≈ 8.25 µM) | 5.4 µg/mL (≈ 12.4 µM) | 3.2 µg/mL (≈ 7.33 µM) | 4.1 µg/mL (≈ 9.39 µM) | 4.9 µg/mL (≈ 11.2 µM) | 3.8 µg/mL (≈ 8.71 µM) | 3.7 µg/mL (≈ 8.48 µM) | 3.4 µg/mL (≈ 7.79 µM) | 3.3 µg/mL (≈ 7.56 µM)
CC1(C)C=Cc2c(cc(O)c3c(=O)cc(-c4ccc(O)c(O)c4)oc23)O1 [ARTOCHAMIN C] | 3 µg/mL (≈ 8.51 µM) | 2.3 µg/mL (≈ 6.53 µM) | 3.4 µg/mL (≈ 9.65 µM) | 2.3 µg/mL (≈ 6.53 µM) | 3.4 µg/mL (≈ 9.65 µM) | 4.2 µg/mL (≈ 11.9 µM) | 5.3 µg/mL (≈ 15 µM) | 6.2 µg/mL (≈ 17.6 µM) | 7.2 µg/mL (≈ 20.4 µM) | 2 µg/mL (≈ 5.68 µM) | 2.2 µg/mL (≈ 6.24 µM)
CC(C)=CCc1c2c(c(O)c3c(=O)c4c(oc13)-c1c(O)cc(O)c3c1C(C4)C(C)(C)O3)C=CC(C)(C)O2 (centres undefined) [ARTONIN A] | 6.1 µg/mL (≈ 12.1 µM) |  |  |  |  |  |  |  |  |  | 6.7 µg/mL (≈ 13.3 µM)
CC(C)=CCc1c(-c2cc(O)c(O)cc2O)oc2c3c(cc(O)c2c1=O)OC(C)(C)C=C3 [ARTONIN E] | 8.5 µg/mL (≈ 19.5 µM) | 3.3 µg/mL (≈ 7.56 µM) | > 10 µg/mL | 4.3 µg/mL (≈ 9.85 µM) | 6.5 µg/mL (≈ 14.9 µM) | 6.9 µg/mL (≈ 15.8 µM) | 9.7 µg/mL (≈ 22.2 µM) | 3 µg/mL (≈ 6.87 µM) | 6.4 µg/mL (≈ 14.7 µM) | < 1.25 µg/mL | 2.2 µg/mL (≈ 5.04 µM)
CC1(C)C=Cc2c(cc(O)c3c(=O)c4c(oc23)-c2c(O)cc(O)c3c2C(C4)C(C)(C)O3)O1 (centres undefined) [CYCLOARTOBILOXANTHONE] | 7.2 µg/mL (≈ 16.6 µM) |  |  |  |  |  |  |  |  |  | 7.7 µg/mL (≈ 17.7 µM)
COc1ccc2c(c1)OC(C=C(C)C)c1c-2oc2cc(O)c(/C=C/C(C)C)c(O)c2c1=O (centres undefined) [CYCLOARTOCARPIN A] | 6.6 µg/mL (≈ 15.2 µM) |  |  |  |  |  |  |  |  |  | 6 µg/mL (≈ 13.8 µM)
